This note sets out measurements from ChEMBL document CHEMBL5608193, “Discovery of bivalent small molecule degraders of cyclin-dependent kinase 7 (CDK7)” (Eur J Med Chem, 2024).

The source made the active and inactive calls. The calls are words filed in the database; no cut-off is given here.

The target of one series is CDK7/Cyclin H/MNAT1 (Homo sapiens, UniProt P50613). Description: Inhibition of CDK7/CycH/MNAT1 (unknown origin) assessed as change in TR-FRET ratio using Cdk7/9tide as substrate and ATP by in vitro Adapta Eu kinase assay. It is filed as protein-complex assay. The procedure, abridged:
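Adapta Eu kinase assay run at ThermoFisher on CDK7/Cyclin H/MNAT1 with ATP at Km.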

Series [1] addresses T1, von Hippel-Lindau disease tumor suppressor/Cyclin-dependent kinase 7 (Homo sapiens) (UniProt P50613+P40337). Briefly: PROTAC activity at CDK7/VHL in human Jurkat cells assessed as degradation of CDK7 at 0.1 uM measured after 16 hrs incubation by immunoblot analysis relative to control. It is filed as cell-based. The procedure, abridged:
(§1)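 Jurkat cells given VHL-recruiting compounds at 0.1 or 1 μM for 16 h. RIPA lysis, BCA normalization, 4–20% SDS-PAGE, nitrocellulose transfer. CDK7 (1:1000) and β-actin probed overnight at 4 °C, IRDye secondaries, Odyssey detection. Quantified against control, mean ± SEM from three independent biological replicates.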

Series [2] has as its target T1, von Hippel-Lindau disease tumor suppressor/Cyclin-dependent kinase 7 (Homo sapiens). Briefly: PROTAC activity at CDK7/VHL in human Jurkat cells assessed as degradation of CDK7 at 1 uM measured after 16 hrs incubation by immunoblot analysis relative to control. It counts as cell-based. In a few lines: as §1
(Immunoblotting shows a protein as a band on a membrane.)

For series [3] the target is unchanged. Description: PROTAC activity at CDK7/VHL in human Jurkat cells assessed as degradation of CDK7 at 0.1 uM by immunoblot analysis. It counts as cell-based. The conditions noted are these: time 0.5-24 hrs, TDE = time-dependent effect. The procedure, abridged:
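Jurkat time course at 0.1 μM, lysates taken at set time points from 0.5 up to 24 h. CDK7 immunoblotted after RIPA lysis, SDS-PAGE and near-infrared detection with β-actin loading control.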

Series [4] shares this target. Description: PROTAC activity at CDK7/VHL in human OVCAR-3 cells assessed as degradation of CDK7 at 0.1 to 5 uM measured after 6 hrs incubation by immunoblot analysis. It counts as cell-based. The conditions noted are these: dose 0.1-5 µM.
The target is the same in series [5]. Briefly: PROTAC activity at CDK7/VHL in human Jurkat cells assessed as degradation of CDK7 in presence of 1 uM MLN-4924 at 0.1 uM measured after 6 hrs incubation by immunoblot analysis. It counts as cell-based. The procedure, abridged: (§2)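 Jurkat cells pretreated 2 h with MG132, MLN-4924, YKL-5–167 or a VHL ligand, then given degrader for 6 h. CDK7 immunoblotted: RIPA lysis, SDS-PAGE, anti-CDK7 1:1000, IRDye secondaries.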

The target is the same in series [6]. Description: PROTAC activity at CDK7/VHL in human Jurkat cells assessed as degradation of CDK7 in presence of 10 uM YKL-5-167 at 0.1 uM measured after 6 hrs incubation by immunoblot analysis. It is filed as cell-based. In a few lines: as §2
The target of series [7] is Cyclin-dependent kinase 7 (Homo sapiens) (UniProt P50613). Description: Induction of degradation of CDK7 in human […]-knockout Jurkat cells at 0.01 to 1 uM measured after 6 hrs incubation by immunoblot analysis. It is filed as cell-based. The settings on record: dose 0.01-1 µM. The procedure, abridged:
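Parental and VHL-knockout Jurkat cells treated with degrader for 6 h, then CDK7 western blot (RIPA lysis, 4–20% SDS-PAGE, β-actin control, infrared detection).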

Series [8] has as its target von Hippel-Lindau disease tumor suppressor/Cyclin-dependent kinase 2 (Homo sapiens) (UniProt P24941+P40337). Description: PROTAC activity at CDK2/VHL in human Jurkat cells assessed as degradation of CDK7 measured at 10 to 500 nM after 6 hrs incubation by Western blotting analysis. It counts as cell-based. The settings on record: dose 10-500 nM.
For series [9], the target named is von Hippel-Lindau disease tumor suppressor/Cyclin-dependent kinase 5 (Homo sapiens) (UniProt Q00535+P40337). Briefly: PROTAC activity at CDK5/VHL in human Jurkat cells assessed as degradation of CDK7 measured at 10 to 500 nM after 6 hrs incubation by Western blotting analysis. It is filed as cell-based. The conditions noted are these: dose 10-500 nM.
For series [10], the target named is von Hippel-Lindau disease tumor suppressor/Cyclin-dependent kinase 6 (Homo sapiens) (UniProt Q00534+P40337). Description: PROTAC activity at CDK6/VHL in human Jurkat cells assessed as degradation of CDK7 measured at 10 to 500 nM after 6 hrs incubation by Western blotting analysis. It is filed as cell-based. The settings on record: dose 10-500 nM.
The target in series [11] is T1, von Hippel-Lindau disease tumor suppressor/Cyclin-dependent kinase 7 (Homo sapiens). Description: PROTAC activity at CDK7/VHL in human Jurkat cells assessed as degradation of CDK7 measured at 0.1 to 5 uM after 6 hrs incubation by Western blotting analysis. It counts as cell-based. The conditions noted are these: dose 0.1-5 µM. The procedure, abridged:
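Jurkat cells dosed across a concentration series up to 5 μM for 6 h. CDK7 immunoblot via RIPA lysis, 4–20% SDS-PAGE, IRDye secondaries. Quantified as mean ± SEM from three independent biological replicates.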

For series [12] the target is unchanged. Briefly: PROTAC activity at CDK7/VHL in human Jurkat cells assessed as degradation of MAT1 measured at 0.1 to 5 uM after 6 hrs incubation by Western blotting analysis. It is filed as cell-based. The conditions noted are these: dose 0.1-5 µM. In a few lines: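 Jurkat and OVCAR3 cells treated 6 h across a concentration series. Blots probed for CDK7, MAT1 (1:1000) and Cyclin H (1:1000) overnight at 4 °C, with β-actin control and IRDye secondaries.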

For series [13], the system named is Jurkat. Description: Antiproliferative activity against human Jurkat cells assessed as cell viability measured after 72 hrs by CellTiter-Glo assay. It is filed as functional, cell-based. The procedure, abridged: (§3)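 Cells grown in RPMI 1640 with 10% heat-inactivated FBS and penicillin/streptomycin at 37 °C, 5% CO2, mycoplasma-negative. Seeded at 10^4/ml. Compounds dispensed digitally from 10 mM or 1 mM DMSO stocks, DMSO equalized, triplicate wells. After 72 h, CellTiter-Glo added for 10–15 min at room temperature and luminescence read.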
(In general: ATP-based viability assays read luminescence as a measure of living cells.)

In a further series the test system is A549. Description: Antiproliferative activity against human A549 cells assessed as cell viability measured after 72 hrs by CellTiter-Glo assay. It is filed as functional, cell-based. The settings on record: A549, 72 h. The procedure, abridged: as §3
Series [14] concerns Jurkat. Briefly: Potency index, ratio of YKL-5-167 IC50 to test compound IC50 for antiproliferative activity against human Jurkat cells assessed as cell viability measured after 72 hrs by CellTiter-Glo assay. It counts as functional.
The nature of series [15]: Half life in male CD1 mouse at 3 mg/kg, IV measured upto 24 hrs by LC-MS/MS-39 analysis. It is filed as ADME, organism-based. The conditions noted are these: in vivo. In a few lines:
(§4)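 Three male CD1 mice given a single 3 mg/kg intravenous dose. Plasma prepared on ice by centrifugation (2000 g, 5 min, 4 °C) within 15 min, held at about −70 °C. Acetonitrile precipitation, then LC-MS/MS quantitation. Mean ± SD, n=3.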

Series [16] can be described thus: AUClast in male CD1 mouse at 3 mg/kg, IV measured upto 24 hrs by LC-MS/MS-39 analysis. The settings on record: in vivo. It counts as ADME, organism-based. The procedure, abridged: as §4
The nature of series [17]: Tmax in male CD1 mouse at 10 mg/kg, IP measured upto 24 hrs by LC-MS/MS-39 analysis. It is filed as ADME, organism-based. The conditions noted are these: in vivo. The procedure, abridged:
(§5)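 Male CD1 mice, n=3, one 10 mg/kg intraperitoneal dose. Blood sampled at 0, 0.25, 0.5, 1, 2, 4, 6, 8 and 24 h. Kept on wet ice and spun to plasma (2000 g, 5 min, 4 °C) within 15 min, stored at about −70 °C. Protein precipitation with acetonitrile, then LC-MS/MS. Values are mean ± SD of three mice.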

A short description of series [18]: AUClast in male CD1 mouse at 10 mg/kg, IP measured upto 24 hrs by LC-MS/MS-39 analysis. The settings on record: in vivo. It is filed as ADME, organism-based. In a few lines:
as §5

Series [19] is described as follows: Observed clearance in male CD1 mouse at 10 mg/kg, IP measured upto 24 hrs by LC-MS/MS-39 analysis. It counts as ADME, organism-based. The settings on record: in vivo. In a few lines:
as §5

As usually defined, the IC50 is the concentration that gives 50% inhibition. As a reminder, the Tmax is the time from dosing to the highest level. By CL/F is commonly meant clearance divided by bioavailability, as obtained after extravascular dosing. Turning to `Cc1ncsc1-c1ccc([C@H](C)NC(=O)[C@@H]2C[C@@H](O)CN2C(=O)[C@@H](NC(=O)CCCC#Cc2ccc(C(=O)Nc3n[nH]c4c3CN(C(=O)N[C@H](CN(C)C)c3ccccc3)C4(C)C)cc2)C(C)(C)C)cc1`, the IC50 at CDK7/Cyclin H/MNAT1 amounted to 20.1 nM; with Jurkat [13], 160 nM; in the series with A549, 332 nM. In addition, the Activity in series [1] is 95%; in series [2] it was 95%; in series [3], “Tde”; in [4], “Dose-Dependent Effect”. Also, the outcome in series [5], in [6], in series [7], in [8], in series [9] and in series [10] was inactive. Also, the outcome in series [11] and in series [12] was Active. For the same compound, the Ratio in the series with Jurkat [14] is on record as 7. This compound registered a t1/2 in series [15] of 3.76 h. Also, the AUClast came out at 6.12 µM·h in series [16] and 19.4 µM·h in series [18]. Also, the Tmax in series [17] was 1 h. Also, in [19], the CL/F worked out at 8.7 mL/min/kg.
